Measurements: article PMC2943143 (Biochemical pharmacology, 2010)

System: calf thymus double-stranded DNA (dsDNA)
Experiment: Thermal transition of DNA
Assay type: binding
Conditions: 15 μM compound, calf thymus dsDNA 6 μg/ml, pH 7.0
In short: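 Calf thymus dsDNA (6 μg/ml) in 0.1 M sodium phosphate pH 7.0 with 1% DMSO was tested with or without test compound, with ethidium bromide as intercalator control. Samples were equilibrated at 78 °C for 10 min, then raised 1 °C every 2 min. Absorbance was recorded on a spectrophotometer with a thermoelectric cell holder, and compound-only absorbance was subtracted to give Tm.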

Question: `CC[n+]1c(-c2ccccc2)c2cc(N)ccc2c2ccc(N)cc21` [ethidium bromide, reference compound] was tested. Which “effect on melting temperature (Tm) / thermal transition of dsDNA” value did it give?
Answer: clear shift of thermal transition
